Converted amounts (≈) assume the structure as drawn. The source made the active and inactive calls. The rule behind the calls is not given here.
Columns and labels:
[1] = target: Diacylglycerol acyltransferase/mycolyltransferase Ag85C (Mycobacterium tuberculosis) (UniProt P9WQN9); assay: Inhibition of mycolyltransferase activity of Mycobacterium tuberculosis antigen 85C by UV-visible absorption spectroscopy
Outline: (§1)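 Purified ag85C (M. tuberculosis) in 10 mM Tris–HCl pH 7.5, 2 mM EDTA, 1 mM DTT, added to start the reaction. The mix holds sodium phosphate buffer, β-glucosidase, dextrose and the glucose-based p-nitrophenyl substrate analogue (stock 0.1–2.5 mM, in 10% v/v DMSO); test compound is added in DMSO. The coupled release of p-nitrophenolate is read at 405 nm every 20 s for 1 h, and activity is compared by the slopes.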

[2] = system: Mycolicibacterium smegmatis; assay: Antibacterial activity against Mycobacterium smegmatis ATCC 14468 assessed as inhibition zone diameter at 20 mg/mL after 24 hrs by Kirby-Bauer disk diffusion assay; format: functional; details: for zone of inhibition at 20000 µg/mL: ATCC 14468, 24 h, read-out: IZ
Outline: (§2)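 Disk diffusion adapted from NCCLS. M. smegmatis was pre-grown about 24 h in 7H9 with 0.2% glycerol and ADC at 37.5 °C and 160 rpm, to OD₆₀₀ 0.27. It was swabbed onto Lennox or 7H10 agar with 0.5% glycerol and OADC. DMSO solutions (20 or 10 mg/mL) or control went onto 6 mm paper disks. Plates were incubated at 37 °C for 24 h, rechecked at day 6, and zone diameters measured in mm by ruler.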

Bacillus subtilis = assay: Antibacterial activity against Bacillus subtilis ATCC 6633 after 36 hrs visualized by MTT staining by broth macrodilution assay; format: functional; details: ATCC 6633, 36 h
Outline: (§3)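 Broth macrodilution adapted from NCCLS. E. coli and B. subtilis grown in Mueller-Hinton broth; M. smegmatis in Middlebrook 7H9 with 0.2% glycerol and ADC enrichment. Inocula were set to a 0.5 McFarland standard, giving a final density of 5.0 · 10⁵ cfu/mL. Incubated at 37 °C for 36 h and the MIC recorded.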

[3] = system: Mycolicibacterium smegmatis; assay: Antibacterial activity against Mycobacterium smegmatis ATCC 14468 after 36 hrs visualized by MTT staining by broth macrodilution assay; format: functional; details: ATCC 14468, 36 h; outline: as §3
Escherichia coli = assay: Antibacterial activity against Escherichia coli ATCC 23722 after 36 hrs visualized by MTT staining by broth macrodilution assay; format: functional; details: ATCC 23722, 36 h; outline: as §3
[4] = system: Mycolicibacterium smegmatis; assay: Antibacterial activity against Mycobacterium smegmatis ATCC 14468 assessed as inhibition zone diameter at 10 mg/mL after 24 hrs by Kirby-Bauer disk diffusion assay; format: functional; details: for zone of inhibition at 10000 µg/mL: ATCC 14468, 24 h, read-out: IZ; outline: as §2
[5] = target: Diacylglycerol acyltransferase/mycolyltransferase Ag85C (Mycobacterium tuberculosis) (UniProt P9WQN9); assay: Inhibition of mycolyltransferase activity of Mycobacterium tuberculosis antigen 85C at 1 to 20 mM by UV-visible absorption spectroscopy; outline: as §1

Chain of Diacylglycerol acyltransferase/mycolyltransferase Ag85C (Mycobacterium tuberculosis) (P9WQN9 whole entry): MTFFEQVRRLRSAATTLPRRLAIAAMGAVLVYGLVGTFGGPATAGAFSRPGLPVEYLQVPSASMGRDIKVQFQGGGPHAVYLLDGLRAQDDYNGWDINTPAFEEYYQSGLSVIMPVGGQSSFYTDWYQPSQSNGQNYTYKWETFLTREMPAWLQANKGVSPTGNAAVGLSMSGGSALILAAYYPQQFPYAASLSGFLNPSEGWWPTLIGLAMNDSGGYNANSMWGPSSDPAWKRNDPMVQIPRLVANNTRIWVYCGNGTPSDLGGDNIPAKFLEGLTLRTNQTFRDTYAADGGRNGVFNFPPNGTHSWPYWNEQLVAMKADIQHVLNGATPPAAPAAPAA

With `CCCCCCCCSC[C@H]1O[C@H](OC)[C@@H](O)[C@@H]1O` the Activity [1] was “Active”, the zone of inhibition at 20000 µg/mL [2] was 17.5 mm and the MIC (Bacillus subtilis) was 128 µg/mL (≈ 0.438 mM). For the same molecule, the MIC [3] was 256 µg/mL (≈ 0.875 mM), the MIC (Escherichia coli) was greater than 1020 µg/mL and the zone of inhibition at 10000 µg/mL [4] was 14.5 mm.
`CCCCSC[C@H]1O[C@@H](OC)[C@@H](O)[C@@H]1O` was tested, and the Activity [2] was “inactive”, the MIC (Bacillus subtilis) was greater than 1020 µg/mL and the MIC [3] was greater than 1020 µg/mL. For the same molecule, the MIC (Escherichia coli) was greater than 1020 µg/mL, the Activity [5] was “inactive” and the Activity [4] was “inactive”.
With `CCCCCCCCSC[C@H]1O[C@@H](OC)[C@@H](O)[C@@H]1O` the Activity [1] was “Active”, the zone of inhibition at 20000 µg/mL [2] was 13.5 mm and the MIC (Bacillus subtilis) was 512 µg/mL (≈ 1.75 mM). For the same molecule, the MIC [3] was 512 µg/mL (≈ 1.75 mM), the MIC (Escherichia coli) was greater than 1020 µg/mL and the zone of inhibition at 10000 µg/mL [4] was 7.5 mm.
In the case of `CCCCCCSC[C@H]1O[C@@H](OC)[C@@H](O)[C@@H]1O`, the Activity [1] is reported as “Active”, the Activity [2] is reported as “inactive” and the MIC (Bacillus subtilis) is reported as greater than 1020 µg/mL. For the same molecule, the MIC [3] was 1020 µg/mL (≈ 3.87 mM), the MIC (Escherichia coli) was greater than 1020 µg/mL and the Activity [4] was “inactive”.
For `CCCCSC[C@H]1O[C@H](OC)[C@@H](O)[C@@H]1O`, the Activity [2] was “inactive”, the MIC (Bacillus subtilis) was greater than 1020 µg/mL and the MIC [3] was greater than 1020 µg/mL. The MIC (Escherichia coli) was greater than 1020 µg/mL and the Activity [4] was “inactive”.
For `NNC(=O)c1ccncc1` [ISONIAZID], the MIC [3] was 2 µg/mL (≈ 0.0146 mM).
For `CCCCCCSC[C@H]1O[C@H](OC)[C@@H](O)[C@@H]1O`, the Activity [1] was “Active”, the Activity [2] was “inactive” and the MIC (Bacillus subtilis) was greater than 1020 µg/mL. The MIC [3] was 1020 µg/mL (≈ 3.87 mM), the MIC (Escherichia coli) was greater than 1020 µg/mL and the Activity [4] was “inactive”.

— ChEMBL document CHEMBL1150325, “Synthesis of methyl 5-S-alkyl-5-thio-D-arabinofuranosides and evaluation of their antimycobacterial activity” (2008)
